Results on one compound are retold here after ChEMBL document CHEMBL4020721 (Eur J Med Chem, 2017).

The structures appear in SMILES notation. Where only a bound is given, the exact number is not on record here.

For data set [1], the target named is Vascular endothelial growth factor receptor 1 (Homo sapiens, UniProt P17948). Kind of data set: Inhibition of FLT1 (unknown origin) using FAM-labeled peptide as substrate preincubated for 5 to 10 mins followed by substrate/ATP addition measured after 30 to 60 mins by mobility shift assay. The procedure, abridged: (§1)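 Caliper mobility-shift assay with FAM-labeled peptide substrate. Buffer: 50 mM HEPES pH 7.5, 0.0015% Brij-35, 10 mM MgCl2, 2 mM DTT, with kinase-specific enzyme levels. […] Incubation was 30-60 min at 28°C, stopped with EDTA buffer. Read-out was % conversion.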

Data set [2] has as its target Proto-oncogene tyrosine-protein kinase receptor Ret (Homo sapiens, UniProt P07949). Briefly: Inhibition of RET (unknown origin) using FAM-labeled peptide as substrate preincubated for 5 to 10 mins followed by substrate/ATP addition measured after 30 to 60 mins by mobility shift assay. The procedure, abridged:
as §1

The subject of another data set is SNU-5. Kind of data set: Antitumor activity against human SNU5 cells xenografted in BALB/c athymic nude mouse assessed as tumor regression at 3 mg/kg, po administered once daily for 2 weeks. Format: functional. In a few lines: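 Nude BALB/c mice, 5-6 weeks old, under SPF conditions, were implanted s.c. in the right flank with 6×10^6 SNU-5 cells. Groups were sorted at 100-200 mm³, n=6, with vehicle controls. Oral dosing once daily for 2 weeks. Percent tumor regression = 100% × (treated day 0 − treated final)/treated day 0. Mean±SEM, Student's t-test.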
In general terms: In xenograft studies the graft and the host belong to different species.

The next data set concerns NCI-H1993. Briefly: Antitumor activity against human NCI-H1993 cells xenografted in BALB/c athymic nude mouse assessed as tumor growth inhibition at 1 mg/kg, po administered once daily for 3 weeks. Format: functional. The following applies: 504 h, read-out: TGI. In a few lines: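 BALB/c nude mice, 5-6 weeks old, kept under SPF conditions, received 7×10^6 NCI-H1993 cells s.c. in the right flank. At 150-250 mm³ they were sorted and randomized, n=7 per group, with vehicle controls. Dosing was oral, once daily for 3 weeks. […] Mean±SEM, Student's t-test.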

A short description of data set [3]: Clearance in Sprague-Dawley rat plasma at 1 mg/kg, iv by UPLC-MS/MS analysis. It is filed as ADME, organism-based. The procedure, abridged: (§2)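 Male Sprague-Dawley rats (180-220 g) were fasted overnight with free access to water. Dosing was intravenous (n=2) or oral at 6 mg/kg (n=3). Heparinized blood was drawn from 0 to 1440 min. Plasma was frozen at -20°C, then precipitated with acetonitrile containing internal standard, centrifuged and analysed by UPLC-MS/MS.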

Another data set addresses CYP3A4 (Homo sapiens, UniProt P08684). Kind of data set: Time dependent irreversible inhibition of CYP3A4 in human liver microsomes at 10 uM preincubated with compound followed by NADPH addition by LC-MS/MS analysis. Format: ADME. The following applies: liver microsomes. In a few lines: (§3)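 HLM (0.2 mg/ml) with 10 µM compound were preincubated 0, 5, 10 or 20 min at 37°C with 1 mM NADPH or PBS. Substrate cocktail (halved concentrations) plus NADPH was then added for 10 min. Metabolites were measured by LC-MS/MS. Kobs is the slope of relative activity versus preincubation time.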

For data set [4], the target named is Tyrosine-protein kinase ABL1 (Homo sapiens, UniProt P00519). Kind of data set: Inhibition of ABL (unknown origin) using FAM-labeled peptide as substrate preincubated for 5 to 10 mins followed by substrate/ATP addition measured after 30 to 60 mins by mobility shift assay. The procedure, abridged: as §1
Data set [5] has as its target Tyrosine-protein kinase receptor UFO (Homo sapiens, UniProt P30530). Kind of data set: Inhibition of Axl (unknown origin) using FAM-labeled peptide as substrate preincubated for 5 to 10 mins followed by substrate/ATP addition measured after 30 to 60 mins by mobility shift assay. The procedure, abridged: as §1
A further data set deals with CYP2D6 (Homo sapiens, UniProt P10635). Briefly: Time dependent irreversible inhibition of CYP2D6 in human liver microsomes at 10 uM preincubated with compound followed by NADPH addition by LC-MS/MS analysis. Format: ADME. The following applies: liver microsomes. The procedure, abridged:
as §3

For data set [6], the target named is Vascular endothelial growth factor receptor 2 (Homo sapiens, UniProt P35968). Kind of data set: Inhibition of VEGFR2 (unknown origin) using FAM-labeled peptide as substrate preincubated for 5 to 10 mins followed by substrate/ATP addition measured after 30 to 60 mins by mobility shift assay. In a few lines:
as §1

The nature of data set [7]: Intrinsic clearance in rat liver microsomes assessed per mg protein at 1 uM preincubated for 5 mins followed by NADPH addition measured after 5 to 30 mins by LC-MS/MS analysis. The conditions noted are these: read-out: CLH. Format: ADME, microsome. In a few lines:
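Microsomes (0.5 mg/ml) with 1 µM compound were preincubated 5 min at 37°C in 100 mM phosphate buffer pH 7.4, then started with 1 mM NADPH. Samples were taken at 0, 5, 10 and 30 min, quenched with acetonitrile/tinidazole and run by LC-MS/MS. CLint = k / microsomal protein concentration. Midazolam was the positive control.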
On the technique in general: Microsomes from liver hold many membrane-bound enzymes, among them those of drug oxidation.

A short description of data set [8]: Volume of distribution at steady state in Sprague-Dawley rat plasma at 1 mg/kg, iv by UPLC-MS/MS analysis. The following applies: read-out: Vdss. It is filed as ADME, organism-based. In a few lines:
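Male Sprague-Dawley rats (180-220 g), fasted overnight with water available, dosed iv (n=2). Blood on heparin collected from 0 to 1440 min. Plasma obtained by centrifugation and stored at -20°C. Proteins precipitated with acetonitrile containing internal standard, then UPLC-MS/MS. Vss taken from the iv data.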

Another data set deals with CYP2C19 (Homo sapiens, UniProt P33261). Kind of data set: Time dependent irreversible inhibition of CYP2C19 in human liver microsomes at 10 uM preincubated with compound followed by NADPH addition by LC-MS/MS analysis. Format: ADME. In a few lines:
as §3

Data set [9] in a line: AUC (0 to 24 hrs) in Sprague-Dawley rat plasma at 6 mg/kg, po by UPLC-MS/MS analysis. It is filed as ADME, organism-based. Further details: dose 6 mg/kg, time < 24 hr, route oral. The procedure, abridged:
as §2

Another data set concerns the target T1, CYP1A2 (Homo sapiens, UniProt P05177).
T1 sequence (P05177 whole entry): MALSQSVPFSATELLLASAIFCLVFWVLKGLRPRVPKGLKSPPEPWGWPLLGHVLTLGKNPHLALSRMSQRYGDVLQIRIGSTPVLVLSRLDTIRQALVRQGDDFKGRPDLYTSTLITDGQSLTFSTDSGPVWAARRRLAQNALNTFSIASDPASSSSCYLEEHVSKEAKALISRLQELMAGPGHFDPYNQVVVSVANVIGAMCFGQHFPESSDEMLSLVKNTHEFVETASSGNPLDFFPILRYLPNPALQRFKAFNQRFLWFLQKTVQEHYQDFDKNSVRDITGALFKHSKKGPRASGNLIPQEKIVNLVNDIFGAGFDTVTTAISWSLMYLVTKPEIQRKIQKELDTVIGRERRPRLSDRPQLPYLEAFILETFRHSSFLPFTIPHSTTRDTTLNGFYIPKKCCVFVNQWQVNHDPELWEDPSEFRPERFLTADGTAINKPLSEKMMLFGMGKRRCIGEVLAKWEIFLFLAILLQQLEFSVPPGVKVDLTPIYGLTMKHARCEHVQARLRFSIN
Kind of data set: Time dependent irreversible inhibition of CYP1A2 in human liver microsomes at 10 uM preincubated with compound followed by NADPH addition by LC-MS/MS analysis. Format: ADME. The following applies: liver microsomes. In a few lines: as §3

In general, IC50 refers to the midpoint of a concentration-inhibition curve. The clearance is a measure of how efficiently the substance is removed, as volume per time. As usually defined, the inhibition is the change of the read-out against control, counted positive when it falls. The term AUC(0-t) denotes exposure summed from dosing to a finite time, without extrapolation to infinity. A lower AUC(0-t) goes with less exposure.

Vascular endothelial growth factor receptor 1, sequence (P17948 whole entry): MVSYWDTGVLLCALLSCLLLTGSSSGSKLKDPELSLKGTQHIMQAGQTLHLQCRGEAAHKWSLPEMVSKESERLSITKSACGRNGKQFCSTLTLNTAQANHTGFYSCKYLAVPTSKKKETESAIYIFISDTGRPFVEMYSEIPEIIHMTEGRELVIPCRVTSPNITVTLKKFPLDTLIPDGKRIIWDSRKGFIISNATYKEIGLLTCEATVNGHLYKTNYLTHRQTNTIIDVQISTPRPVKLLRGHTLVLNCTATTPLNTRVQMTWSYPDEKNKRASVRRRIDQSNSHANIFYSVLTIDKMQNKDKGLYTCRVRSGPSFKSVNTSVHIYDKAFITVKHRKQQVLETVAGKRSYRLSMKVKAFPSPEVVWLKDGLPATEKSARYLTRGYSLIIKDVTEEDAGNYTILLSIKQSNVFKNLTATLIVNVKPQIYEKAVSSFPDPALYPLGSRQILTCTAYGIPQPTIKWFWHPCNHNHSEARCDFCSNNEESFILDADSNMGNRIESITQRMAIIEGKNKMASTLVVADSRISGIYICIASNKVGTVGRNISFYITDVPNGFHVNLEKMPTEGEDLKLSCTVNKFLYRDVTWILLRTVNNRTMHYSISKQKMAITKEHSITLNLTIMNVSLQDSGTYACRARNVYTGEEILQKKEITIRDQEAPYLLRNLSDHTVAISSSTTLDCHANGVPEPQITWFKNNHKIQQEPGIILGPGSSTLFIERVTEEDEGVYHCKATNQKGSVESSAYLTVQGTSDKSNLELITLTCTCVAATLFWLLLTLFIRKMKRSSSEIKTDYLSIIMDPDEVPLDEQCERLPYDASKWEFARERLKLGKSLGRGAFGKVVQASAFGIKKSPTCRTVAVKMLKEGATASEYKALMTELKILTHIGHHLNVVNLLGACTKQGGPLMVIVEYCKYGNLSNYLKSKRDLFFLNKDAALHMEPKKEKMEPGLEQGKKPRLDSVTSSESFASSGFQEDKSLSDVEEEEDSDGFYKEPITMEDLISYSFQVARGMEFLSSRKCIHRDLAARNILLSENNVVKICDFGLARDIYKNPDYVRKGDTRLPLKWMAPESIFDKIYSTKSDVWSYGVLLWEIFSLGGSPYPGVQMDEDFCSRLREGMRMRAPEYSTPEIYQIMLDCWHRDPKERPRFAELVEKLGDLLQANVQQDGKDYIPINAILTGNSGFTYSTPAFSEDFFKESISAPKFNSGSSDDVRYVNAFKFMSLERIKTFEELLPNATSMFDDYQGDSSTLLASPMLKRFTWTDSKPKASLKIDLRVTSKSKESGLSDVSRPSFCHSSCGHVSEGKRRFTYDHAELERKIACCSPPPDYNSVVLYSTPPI
CYP3A4, sequence (P08684 whole entry): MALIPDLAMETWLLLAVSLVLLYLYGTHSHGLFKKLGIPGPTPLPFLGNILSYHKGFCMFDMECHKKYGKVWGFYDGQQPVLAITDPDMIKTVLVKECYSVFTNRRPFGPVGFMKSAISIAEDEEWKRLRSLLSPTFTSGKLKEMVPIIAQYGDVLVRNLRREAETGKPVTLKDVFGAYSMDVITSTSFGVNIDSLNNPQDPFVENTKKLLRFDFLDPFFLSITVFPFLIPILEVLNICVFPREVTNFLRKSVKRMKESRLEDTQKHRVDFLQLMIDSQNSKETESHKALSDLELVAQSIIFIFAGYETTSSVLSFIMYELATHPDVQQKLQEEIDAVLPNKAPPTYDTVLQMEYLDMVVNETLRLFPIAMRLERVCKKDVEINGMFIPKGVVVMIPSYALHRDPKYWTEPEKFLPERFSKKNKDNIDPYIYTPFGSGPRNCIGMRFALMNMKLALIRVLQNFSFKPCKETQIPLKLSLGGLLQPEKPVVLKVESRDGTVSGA
CYP2C19, sequence (P33261 whole entry): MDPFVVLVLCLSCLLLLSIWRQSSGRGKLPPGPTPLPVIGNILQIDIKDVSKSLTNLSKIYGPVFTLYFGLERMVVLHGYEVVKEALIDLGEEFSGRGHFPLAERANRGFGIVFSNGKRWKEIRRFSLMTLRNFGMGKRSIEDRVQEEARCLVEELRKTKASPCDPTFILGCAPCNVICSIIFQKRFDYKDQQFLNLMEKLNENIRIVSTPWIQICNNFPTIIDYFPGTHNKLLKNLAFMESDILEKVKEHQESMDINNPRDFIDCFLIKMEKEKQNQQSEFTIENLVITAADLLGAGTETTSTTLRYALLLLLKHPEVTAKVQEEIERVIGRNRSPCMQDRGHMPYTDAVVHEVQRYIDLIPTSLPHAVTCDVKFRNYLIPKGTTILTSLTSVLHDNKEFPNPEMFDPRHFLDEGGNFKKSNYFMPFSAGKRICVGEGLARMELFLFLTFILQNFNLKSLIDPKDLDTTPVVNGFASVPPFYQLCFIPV
Proto-oncogene tyrosine-protein kinase receptor Ret, sequence (P07949 whole entry): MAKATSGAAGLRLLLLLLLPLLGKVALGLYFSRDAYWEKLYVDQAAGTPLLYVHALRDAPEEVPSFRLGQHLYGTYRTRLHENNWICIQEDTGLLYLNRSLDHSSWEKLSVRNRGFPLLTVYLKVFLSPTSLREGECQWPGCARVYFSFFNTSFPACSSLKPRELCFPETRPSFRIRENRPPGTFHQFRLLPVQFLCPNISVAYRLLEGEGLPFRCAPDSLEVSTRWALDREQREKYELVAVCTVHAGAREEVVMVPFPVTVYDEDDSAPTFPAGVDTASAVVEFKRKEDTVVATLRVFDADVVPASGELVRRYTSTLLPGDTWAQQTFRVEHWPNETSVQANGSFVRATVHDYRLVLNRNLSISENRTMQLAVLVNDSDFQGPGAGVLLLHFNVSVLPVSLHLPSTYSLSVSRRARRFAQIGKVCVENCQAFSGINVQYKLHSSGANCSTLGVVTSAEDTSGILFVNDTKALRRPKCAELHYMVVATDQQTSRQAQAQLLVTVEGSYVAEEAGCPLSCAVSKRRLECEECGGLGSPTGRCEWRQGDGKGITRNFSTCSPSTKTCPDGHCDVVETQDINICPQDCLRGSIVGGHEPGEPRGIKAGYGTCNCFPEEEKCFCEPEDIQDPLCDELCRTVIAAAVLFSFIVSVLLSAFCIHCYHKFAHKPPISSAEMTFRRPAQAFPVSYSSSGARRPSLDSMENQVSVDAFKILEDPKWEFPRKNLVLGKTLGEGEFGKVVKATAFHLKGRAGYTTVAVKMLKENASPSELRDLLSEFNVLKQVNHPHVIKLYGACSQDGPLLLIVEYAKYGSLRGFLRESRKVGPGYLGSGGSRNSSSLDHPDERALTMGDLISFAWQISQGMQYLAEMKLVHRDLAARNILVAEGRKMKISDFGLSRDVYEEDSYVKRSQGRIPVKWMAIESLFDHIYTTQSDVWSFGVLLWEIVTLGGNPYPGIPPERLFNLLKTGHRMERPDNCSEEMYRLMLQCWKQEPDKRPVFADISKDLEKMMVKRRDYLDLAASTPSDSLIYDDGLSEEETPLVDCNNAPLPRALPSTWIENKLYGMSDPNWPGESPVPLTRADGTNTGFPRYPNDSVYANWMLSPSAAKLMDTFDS
Vascular endothelial growth factor receptor 2, sequence (P35968 whole entry): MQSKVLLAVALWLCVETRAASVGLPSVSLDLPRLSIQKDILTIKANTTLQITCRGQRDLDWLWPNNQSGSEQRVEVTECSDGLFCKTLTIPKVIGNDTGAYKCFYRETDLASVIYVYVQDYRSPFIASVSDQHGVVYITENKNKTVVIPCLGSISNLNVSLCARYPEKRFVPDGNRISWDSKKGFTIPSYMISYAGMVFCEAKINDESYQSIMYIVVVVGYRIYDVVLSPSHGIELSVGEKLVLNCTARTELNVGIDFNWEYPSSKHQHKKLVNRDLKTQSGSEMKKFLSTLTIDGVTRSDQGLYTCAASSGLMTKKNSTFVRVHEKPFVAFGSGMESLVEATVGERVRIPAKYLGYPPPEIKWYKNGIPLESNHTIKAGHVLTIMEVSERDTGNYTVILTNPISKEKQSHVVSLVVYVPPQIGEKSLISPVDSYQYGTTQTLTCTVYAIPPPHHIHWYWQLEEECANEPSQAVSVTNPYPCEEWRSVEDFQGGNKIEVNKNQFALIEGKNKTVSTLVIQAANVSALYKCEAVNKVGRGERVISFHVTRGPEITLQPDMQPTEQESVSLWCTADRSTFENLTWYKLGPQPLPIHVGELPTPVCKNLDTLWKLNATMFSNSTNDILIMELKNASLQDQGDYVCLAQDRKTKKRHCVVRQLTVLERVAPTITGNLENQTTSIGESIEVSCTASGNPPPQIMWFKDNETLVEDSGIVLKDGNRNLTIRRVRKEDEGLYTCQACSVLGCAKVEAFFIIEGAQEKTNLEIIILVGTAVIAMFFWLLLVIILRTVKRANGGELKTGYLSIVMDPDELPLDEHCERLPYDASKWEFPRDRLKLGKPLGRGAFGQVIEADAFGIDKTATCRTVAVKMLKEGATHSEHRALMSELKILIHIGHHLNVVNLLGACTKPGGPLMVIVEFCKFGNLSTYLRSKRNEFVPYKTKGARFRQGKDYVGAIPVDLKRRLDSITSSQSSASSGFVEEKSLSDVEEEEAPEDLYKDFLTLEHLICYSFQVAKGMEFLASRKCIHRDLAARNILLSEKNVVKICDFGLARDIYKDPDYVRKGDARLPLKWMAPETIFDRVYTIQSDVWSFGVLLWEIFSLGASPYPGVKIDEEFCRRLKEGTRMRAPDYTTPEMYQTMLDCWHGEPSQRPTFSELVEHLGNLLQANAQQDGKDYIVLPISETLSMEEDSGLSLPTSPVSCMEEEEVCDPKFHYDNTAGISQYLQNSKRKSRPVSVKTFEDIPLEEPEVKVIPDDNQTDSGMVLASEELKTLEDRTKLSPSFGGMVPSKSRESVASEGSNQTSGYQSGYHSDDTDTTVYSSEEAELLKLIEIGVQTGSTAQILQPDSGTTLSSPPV

On to `CC(c1cc2cc(-c3cnn(C)c3)cnc2cc1F)n1nnc2ncc(-c3cnn(CCO)c3)nc21` (stereo in doubt; 14), for which the IC50 in data set [1] was above 30 µM; in data set [2], above 30 µM; in data set [4], above 30 µM; in data set [5], 1.07 µM; in [6], 18.4 µM. In addition, the Activity in the data set on SNU-5 is recorded as 87.9%. Further, the inhibition in vivo at 1 mg/kg with NCI-H1993 was 78.7%. Further, in data set [3], the clearance is 9.67 mL/min/kg. In addition, the inhibition at 10 µM on CYP3A4, on CYP2D6, on CYP2C19 and at CYP1A2 was below 50% in each case. In addition, the microsomal CLint at 1 µM in [7] turned out to be 5 µL/min/mg. Moreover, the Vd in data set [8] turned out to be 2.1 L/kg. Further, the AUC(0-t) at 24 h in [9] was 1250 ng·h/mL.
